These results are taken from ChEMBL document CHEMBL4765283, “Design, synthesis, in vitro and in silico studies of novel 4-oxoquinoline ribonucleoside derivatives as HIV-1 reverse transcriptase inhibitors” (Eur J Med Chem, 2020).

Data set [1] in a line: Protection index, ratio of azidothymidine CC50 to test compound CC50 for human PBMC. As to conditions: read-out: PI. In kind it is ADME, tissue-based.
A short description of data set [2]: Inhibition of recombinant HIV1 HXB2 reverse transcriptase RDDP activity assessed as reduction in biotin/digoxin-dU incorporation into polirA-oligodU template primer measured after 30 mins by ELISA. Further details: species or system HIV-1 M:B_HXB2R. A digest of the protocol: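 Purified recombinant HIV-1 RT (HXB2 clone), 3 U, incubated with compounds over a concentration range and poly(rA)-oligo(dU). Biotin- and digoxin-labelled dU (equimolar) incorporated at 37 °C for 30 min, stopped with 0.5 M EDTA. Product captured on streptavidin-coated plates and detected with peroxidase-tagged anti-digoxin antibody. Absorbance read at 570 nm against 690 nm reference. IC50 from linear regression of dose-response curves.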

Data set [3] in a line: Cytotoxicity against human PBMC assessed as reduction in cell viability after 72 hrs by XTT assay. The data set is classed as tissue-based. The method in brief:
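Primary human PBMCs, 2×10^4 cells/well, exposed to compounds at several concentrations for 72 h. XTT (5 mg/mL) with 0.01 % PMS in DMEM then added for 4 h at 37 °C. Absorbance read at 492 and 620 nm. CC50 obtained by linear regression of dose-response curves.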
(In general: Tetrazolium dyes change colour on reduction, which living cells bring about.)

Data set [4] deals with HIV1 HXB2 reverse transcriptase RDDP activity. The data set can be described thus: Selectivity index, ratio of CC50 for human PBMC to IC50 for inhibition of recombinant HIV1 HXB2 reverse transcriptase RDDP activity. In kind it is toxicity. The conditions noted are these: read-out: Ratio CC50/IC50.

Where only a bound is given, the exact number is not on record here.

As usually defined, the IC50 is the concentration that gives 50% inhibition. By CC50 is commonly meant the concentration that lowers cell viability or growth by half. For `O=C(OC[C@H]1O[C@@H](n2cc(C(=O)NCc3ccc(Cl)cc3)c(=O)c3cc(Cl)ccc32)[C@H](OC(=O)c2ccccc2)[C@@H]1OC(=O)c1ccccc1)c1ccccc1`, the selectivity ratio in data set [1] is greater than 10. For the same compound, in data set [2], the IC50 was 8.8 µM. Besides, the CC50 at 72 h in data set [3] was greater than 1000 µM.

Regarding `O=C(OC[C@H]1O[C@@H](n2cc(C(=O)NCc3ccc(Cl)cc3)c(=O)c3cc(C(F)(F)F)ccc32)[C@H](OC(=O)c2ccccc2)[C@@H]1OC(=O)c1ccccc1)c1ccccc1`, in data set [1], the selectivity ratio was greater than 10. Also, the 50% inhibitory concentration (IC50) in data set [2] came to 2.9 µM. The CC50 at 72 h in data set [3] was greater than 1000 µM.

Consider `Cc1ccc(NC(=O)c2cn([C@@H]3O[C@H](COC(=O)c4ccccc4)[C@@H](OC(=O)c4ccccc4)[C@H]3OC(=O)c3ccccc3)c3ccc(Cl)cc3c2=O)cc1`, for which the selectivity ratio in data set [1] is greater than 10. The IC50 in data set [2] worked out at 16.6 µM. Further, in data set [3], the half-maximal cytotoxic concentration (CC50) at 72 h is greater than 1000 µM.

Regarding `O=C(NC1CCCCC1)c1cn([C@@H]2O[C@H](CO)[C@@H](O)[C@H]2O)c2ccc(Cl)cc2c1=O`, in data set [1], the selectivity ratio was greater than 10. Also, the IC50 in data set [2] came out at 22.4 µM. The 50% cytotoxic concentration (CC50) at 72 h in data set [3] is greater than 1000 µM.

For the compound `O=C(NCc1ccc(Cl)cc1)c1cn([C@@H]2O[C@H](CO)[C@@H](O)[C@H]2O)c2ccc(F)cc2c1=O`, in data set [1], the selectivity ratio is greater than 10. In addition, the IC50 in data set [2] stood at 3.9 µM. Besides, the cytotoxic concentration (CC50) at 72 h in data set [3] is greater than 1000 µM.

As for `O=C(NCc1ccc(Cl)cc1)c1cn([C@@H]2O[C@H](CO)[C@@H](O)[C@H]2O)c2ccc(C(F)(F)F)cc2c1=O`, the selectivity ratio in data set [1] is greater than 10. Moreover, the IC50 in data set [2] worked out at 3.9 µM. Besides, the cytotoxic concentration (CC50) at 72 h in data set [3] was greater than 1000 µM.

For the compound `O=C(NCc1ccc(Cl)cc1)c1cn([C@@H]2O[C@H](CO)[C@@H](O)[C@H]2O)c2ccc(Cl)cc2c1=O`, the selectivity ratio in data set [1] was greater than 10. In data set [2], the IC50 turned out to be 18.4 µM. In addition, the 50% cytotoxic concentration (CC50) at 72 h in data set [3] was greater than 1000 µM.

As to `O=C(OC[C@H]1O[C@@H](n2cc(C(=O)Nc3ccccc3)c(=O)c3cc(Cl)ccc32)[C@H](OC(=O)c2ccccc2)[C@@H]1OC(=O)c1ccccc1)c1ccccc1`, the selectivity ratio in data set [1] was greater than 10. Further, the IC50 in data set [2] stood at 19.5 µM. Also, the CC50 at 72 h in data set [3] was greater than 1000 µM.

On to `Cc1ccc2c(c1)c(=O)c(C(=O)NCc1ccc(Cl)cc1)cn2[C@@H]1O[C@H](COC(=O)c2ccccc2)[C@@H](OC(=O)c2ccccc2)[C@H]1OC(=O)c1ccccc1`, for which the selectivity ratio in data set [1] is greater than 10; in data set [4], 830. For the same compound, the IC50 in data set [2] was found to be 1.6 µM. Further, the 50% cytotoxic concentration (CC50) at 72 h in data set [3] amounted to 1390 µM.

As for `COc1ccc(NC(=O)c2cn([C@@H]3O[C@H](CO)[C@@H](O)[C@H]3O)c3ccc(Cl)cc3c2=O)cc1`, the selectivity ratio in data set [1] is greater than 10. In addition, the half-inhibitory concentration (IC50) in data set [2] amounted to 3.4 µM. In addition, in data set [3], the 50% cytotoxic concentration (CC50) at 72 h was greater than 1000 µM.

For `O=C(OC[C@H]1O[C@@H](n2cc(C(=O)Nc3ccc(F)cc3)c(=O)c3cc(Cl)ccc32)[C@H](OC(=O)c2ccccc2)[C@@H]1OC(=O)c1ccccc1)c1ccccc1`, the selectivity ratio in data set [1] is greater than 10. For the same compound, in data set [2], the IC50 was 7.3 µM. The half-maximal cytotoxic concentration (CC50) at 72 h in data set [3] was greater than 1000 µM.

As for `O=C(NCc1ccc(Cl)cc1)c1cn([C@@H]2O[C@H](CO)[C@@H](O)[C@H]2O)c2ccccc2c1=O`, the selectivity ratio in data set [1] is greater than 10. In addition, in data set [2], the IC50 worked out at 29.2 µM. Further, the CC50 at 72 h in data set [3] is greater than 1000 µM.

With `Cc1cn([C@H]2C[C@H](N=[N+]=[N-])[C@@H](CO)O2)c(=O)[nH]c1=O` [ZIDOVUDINE], the IC50 in data set [2] was determined as 0.05 µM. In addition, the CC50 at 72 h in data set [3] came out at 126 µM.

With `O=C(Nc1ccc(Cl)cc1)c1cn([C@@H]2O[C@H](CO)[C@@H](O)[C@H]2O)c2ccc(Cl)cc2c1=O`, in data set [1], the selectivity ratio is greater than 10. The concentration for half-maximal inhibition (IC50) in data set [2] was 8 µM. Further, the CC50 at 72 h in data set [3] is greater than 1000 µM.

As for `O=C(OC[C@H]1O[C@@H](n2cc(C(=O)NC3CCCCC3)c(=O)c3cc(Cl)ccc32)[C@H](OC(=O)c2ccccc2)[C@@H]1OC(=O)c1ccccc1)c1ccccc1`, the selectivity ratio in data set [1] is greater than 10. Besides, in data set [2], the IC50 turned out to be 8.6 µM. Also, the CC50 at 72 h in data set [3] is greater than 1000 µM.

With `O=C(Nc1ccccc1)c1cn([C@@H]2O[C@H](CO)[C@@H](O)[C@H]2O)c2ccc(Cl)cc2c1=O`, the selectivity ratio in data set [1] was greater than 10. The half-inhibitory concentration (IC50) in data set [2] came out at 2.6 µM. In addition, the CC50 at 72 h in data set [3] was greater than 1000 µM.

For the compound `O=C(OC[C@H]1O[C@@H](n2cc(C(=O)NCc3ccc(Cl)cc3)c(=O)c3cc(F)ccc32)[C@H](OC(=O)c2ccccc2)[C@@H]1OC(=O)c1ccccc1)c1ccccc1`, the selectivity ratio in data set [1] is greater than 10. The half-inhibitory concentration (IC50) in data set [2] was determined as 2.8 µM. The CC50 at 72 h in data set [3] was greater than 1000 µM.

Turning to `Cc1ccc2c(c1)c(=O)c(C(=O)NCc1ccc(Cl)cc1)cn2[C@@H]1O[C@H](CO)[C@@H](O)[C@H]1O`, in data set [1], the selectivity ratio was greater than 10. The IC50 in data set [2] was 4.3 µM. The cytotoxic concentration (CC50) at 72 h in data set [3] was greater than 1000 µM.

With `O=C(Nc1ccc(F)cc1)c1cn([C@@H]2O[C@H](CO)[C@@H](O)[C@H]2O)c2ccc(Cl)cc2c1=O`, the selectivity ratio in data set [1] is greater than 10. Besides, the IC50 in data set [2] stood at 5.8 µM. In addition, the half-maximal cytotoxic concentration (CC50) at 72 h in data set [3] is greater than 1000 µM.

Take `O=C(OC[C@H]1O[C@@H](n2cc(C(=O)NCc3ccc(Cl)cc3)c(=O)c3ccccc32)[C@H](OC(=O)c2ccccc2)[C@@H]1OC(=O)c1ccccc1)c1ccccc1`: the selectivity ratio in data set [1] is greater than 10; in data set [4], 998. In addition, the concentration for half-maximal inhibition (IC50) in data set [2] amounted to 1.4 µM. The half-maximal cytotoxic concentration (CC50) at 72 h in data set [3] worked out at 1490 µM.

With `COc1ccc(NC(=O)c2cn([C@@H]3O[C@H](COC(=O)c4ccccc4)[C@@H](OC(=O)c4ccccc4)[C@H]3OC(=O)c3ccccc3)c3ccc(Cl)cc3c2=O)cc1`, the selectivity ratio in data set [1] was greater than 10. In data set [2], the IC50 came out at 6.8 µM. Besides, in data set [3], the 50% cytotoxic concentration (CC50) at 72 h is greater than 1000 µM.

For the compound `O=C(OC[C@H]1O[C@@H](n2cc(C(=O)Nc3ccc(Cl)cc3)c(=O)c3cc(Cl)ccc32)[C@H](OC(=O)c2ccccc2)[C@@H]1OC(=O)c1ccccc1)c1ccccc1`, the selectivity ratio in data set [1] was greater than 10. Besides, the IC50 in data set [2] is 9.9 µM. In addition, the CC50 at 72 h in data set [3] was greater than 1000 µM.
